Bioassay records deposited in PubChem BioAssay by The Scripps Research Institute Molecular Screening Center.
Hits are enriched below; roughly 4.5% of the tested compounds scored in any of these assays.
OX1R antag-1 = antagonists of human orexin 1 receptor (OX1R) | Orexin/Hypocretin receptor type 1 (Homo sapiens), O43613 | OX1R-expressing cells, FRET antagonist read-out | inhibition, % at 6.6 µM | 1.8% of 330,000 active; in the data active means inhibition mostly above about 38%, no sharp cut-off; inactive means mostly below about 40%;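 further: 0% = agonist challenge alone and 100% = reference antagonist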
Target sequence (O43613 whole entry, looked up): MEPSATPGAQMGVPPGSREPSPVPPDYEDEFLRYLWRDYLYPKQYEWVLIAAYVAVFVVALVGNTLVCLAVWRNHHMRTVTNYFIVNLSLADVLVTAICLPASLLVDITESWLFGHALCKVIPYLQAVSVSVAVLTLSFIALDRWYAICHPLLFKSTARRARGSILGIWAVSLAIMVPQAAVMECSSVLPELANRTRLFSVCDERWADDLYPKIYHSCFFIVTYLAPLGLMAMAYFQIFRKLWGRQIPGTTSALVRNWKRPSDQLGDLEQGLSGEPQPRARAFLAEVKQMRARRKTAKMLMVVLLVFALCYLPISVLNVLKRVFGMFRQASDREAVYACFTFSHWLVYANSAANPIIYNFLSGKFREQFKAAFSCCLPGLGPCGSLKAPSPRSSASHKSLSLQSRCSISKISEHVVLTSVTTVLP
OX1R antag-2 = OX1R (HCRTR1) antagonists, primary screen, fluorescence, CHO/OX1R cells, Fluo-8 calcium, orexin A; Fluo-8 calcium fluorescence; 0.43% of 330,000 active; inhibition, % at 5 µM; AID 434989, 2010;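 active means inhibition above its plate's threshold, mean inhibition of all tested compounds on the plate plus 3 SD, cut at about 37% in these data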;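 further: 0% = orexin A challenge wells and 100% = SB-334867-A antagonist wells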
CHO parental Ca = ATP-evoked calcium signal inhibitors, parental CHO, primary screen, counter-screen for OX1R antagonist project, cell-based, fluorescence, Fluo-8 calcium dye; parental CHO-K1, ATP-induced calcium, Fluo-8 fluorescence; inhibition, % at 5.6 µM; 0.63% of 330,000 active; AID 463079, 2010;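 active means inhibition above that plate's mean sample inhibition plus 3 SD, cut at about 26% in these data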;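 further: 0% = ATP-challenged DMSO wells and 100% = DMSO wells without ATP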
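Test system: untransfected parental CHO cell line. Compound: one dose, 5.6 µM nominal. Detection: intracellular calcium via Fluo-8 no-wash fluorescent dye. Measure: % inhibition. Benchmarks: ATP-challenged DMSO wells low, unchallenged DMSO wells high.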
TAAR1 antagonist = human TAAR1 antagonists, primary screen, Fluo-8 calcium fluorescence, CHO RD-HGA16 cells | AID 624466, 2012 | inhibition, % at 3 µM | antagonist | 1.5% of 360,000 active | Trace amine-associated receptor 1 (Homo sapiens), Q96RJ0;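 active means inhibition above a per-plate cutoff, the mean inhibition of test compounds on that plate plus 3 SD, cut at about 49% in these data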;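 further: 0% = DMSO plus EC80 beta-PEA response and 100% = DMSO alone without agonist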
Target sequence (Q96RJ0 whole entry, looked up): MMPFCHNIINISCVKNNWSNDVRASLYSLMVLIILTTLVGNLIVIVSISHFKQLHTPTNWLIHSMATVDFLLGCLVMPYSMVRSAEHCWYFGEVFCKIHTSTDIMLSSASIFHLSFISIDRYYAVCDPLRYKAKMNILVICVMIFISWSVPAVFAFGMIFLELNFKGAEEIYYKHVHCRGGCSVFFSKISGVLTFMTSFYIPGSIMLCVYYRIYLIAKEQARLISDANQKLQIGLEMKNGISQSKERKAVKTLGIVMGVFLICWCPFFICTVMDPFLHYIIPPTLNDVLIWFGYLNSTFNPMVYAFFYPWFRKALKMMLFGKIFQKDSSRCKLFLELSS
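Assay system: RD-HGA16 CHO cells with stable hTAAR1 and Gα16 / Reagent: EC80 β-phenethylamine stimulus / Doses: 3 µM, single point / Timing: dye loading 75 min at 37 °C, then 30 min room temperature / Measured by: Fluo-8 intracellular calcium dye fluorescence, real-time kinetic reads / Controls: vehicle wells and EC80 agonist wells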
TAAR1 agonist = human TAAR1 agonists, primary screen, Fluo-8 calcium fluorescence, CHO RD-HGA16 cells. Trace amine-associated receptor 1 (Homo sapiens), Q96RJ0. vehicle wells 0%, saturating PEA agonist 100%. activation, % at 3 µM. 0.99% of 360,000 active;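 active means activation above the mean activation of all test compounds in the run plus 3 SD, cut at about 38% in these data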
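System: CHO RD-HGA16 cells carrying human TAAR1 plus Gα16; Incubation: 17-24 h seeding, 75 min 37 °C dye, 30 min RT; Measured by: Fluo-8 fluorescence, 5 s baseline then 140 s kinetic read; Control set: DMSO and PEA EC100; Replication: single well for each compound.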
GPR7 antag = GPR7 receptor antagonists, primary screen, cell-based, fluorescence, single concentration. Neuropeptides B/W receptor type 1 (Homo sapiens), P48145. GPR7-expressing cells, fluorescence antagonist assay. inhibition, % at 4.4 µM. 1.1% of 290,000 active; in the data active means inhibition above about 16%, passing the limit was not always enough;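 further: cells stimulated with the agonist NPW; 0% = agonist with vehicle and 100% = vehicle without agonist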
OX1R HTRF conf = OX1R (HCRTR1) antagonists, confirmation, cell-based, HTRF; shares compounds with OX1R antag-1; inhibition, % at 6.6 µM; OX1R-expressing cells, HTRF antagonist assay; 49% of 1,800 active; AID 492964, 2010; in the data active means inhibition above about 55%;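 further: CHO cells expressing OX1R stimulated with orexin A at about EC80; 0% = agonist challenge alone and 100% = reference antagonist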
CHO-K1 HTRF = signal inhibition in parental CHO-K1 cells, counter-screen for OX1R antagonist project, cell-based, HTRF | 48% of 1,800 active | HTRF counterscreen | AID 493232, 2011 | shares compounds with OX1R antag-1 | inhibition, % at 6.6 µM; in the data active means inhibition above about 17%;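 further: 0% = agonist challenge with vehicle and 100% = vehicle alone without agonist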
Active calls of the source: *; · = not tested or not shown.

SMILES | OX1R antag-1 | OX1R antag-2 | CHO parental Ca | TAAR1 antagonist | TAAR1 agonist | GPR7 antag | OX1R HTRF conf | CHO-K1 HTRF
CC(=O)N1CCc2cc(N=NC3=C(O)CCCC3=O)ccc21 | 152* | -7 | -3 | -10 | 14 | -6 | 74* | 82*
COC(=O)c1sc(NC(=O)c2c(C)noc2C)nc1C | 28 | -11 | -1 | -9 | 0 | -8 | · | ·
O=C(C(c1ccccc1)C(O)c1ccccc1)N1CCOCC1 (stereo not drawn) | · | · | · | -2 | 6 | · | · | ·
Cc1cc(C)nc(Nc2n[nH]c(-c3cccc4ccccc34)n2)n1 | 80* | 22 | -20 | 16 | 1 | -9 | 60* | 5
C/C(=N\NC(=O)Cn1nc(C)c([N+](=O)[O-])c1C)c1ccc(Cl)s1 | 12 | -23 | -16 | -16 | 1 | -15 | · | ·
O=C(Nc1ccc2c(c1)CCC2)C1CCN(c2c3c(nc4ncnn24)CCC3)CC1 | 21 | -33 | -28 | -14 | 13 | -25 | · | ·
OC[C@@H]1CN(Cc2cccnc2)C[C@H](n2cnc3c(NC4CCCC4)ncnc32)O1 | · | · | · | 10 | 0 | · | · | ·
CCC(NC(=O)c1ccc([N+](=O)[O-])cc1[N+](=O)[O-])c1ccccc1 (stereo not drawn) | 114* | -7 | -1 | 6 | 16 | -5 | 55* | 50*
Cc1ccccc1CNC(=O)c1ccccc1NS(C)(=O)=O | 105* | 0 | -12 | 3 | 2 | 2 | 26 | 0
N#CC(C#N)=c1ccc2c(c1)NC1(CCCCC1)N=2 | 191* | -4 | -8 | -9 | 7 | -14 | 52 | 58*
CCCCC[n+]1ccn(C2=C([O-])c3ccccc3C(=O)/C2=N\S(=O)(=O)c2ccc(Br)cc2)c1 | 14 | -37 | -21 | -27 | 0 | -13 | · | ·
O=C1C(N2CCOCC2)=C(n2nnc3ccccc32)C(=O)c2ccccc21 | 189* | -22 | -10 | 4 | 5 | -5 | 52 | 75*
Cc1cnc([N+](=O)[O-])n1CCOC(=O)NC(=O)c1cccc(F)c1 | 78* | -14 | -15 | -9 | 9 | 7 | 60* | 16
COc1ccccc1CNC(=O)CCS(=O)(=O)c1cccc2nonc12 | 83* | -31 | -8 | -2 | 7 | -3 | 31 | 32*
COc1c(C)cc(C(=O)C2CCCN(C(=O)c3cccc(-n4cccn4)c3)C2)cc1C (stereo not drawn) | 89* | -8 | -9 | 1 | -1 | -22 | 81* | 3
CC1(c2nnnn2-c2ccc3c(c2)OCCO3)CCC(=O)N1C1CCN(Cc2ccccc2)CC1 (stereo not drawn) | · | · | · | 8 | 5 | · | · | ·
Cc1cccc(Nc2ccc3nonc3c2[N+](=O)[O-])c1C | 8 | 5 | 3 | -5 | -1 | 8 | · | ·
O=C1NC(=O)/C(=C\c2ccc(Oc3ccc([N+](=O)[O-])cn3)cc2)S1 | 77* | 2 | 17 | -6 | -1 | 9 | 46 | 10
COc1ccc(-c2cnc3nc[nH]c(=O)c3n2)cc1 | 197* | 2 | 8 | -2 | 5 | -13 | 56* | 90*
O=C(NCC(=O)N1CCCCCCC1)c1ccc(Cl)c(Cl)c1 | · | · | · | -27 | 4 | · | · | ·
Cc1cc[n+](C2=C([O-])c3ccccc3C(=O)/C2=N\S(=O)(=O)c2cccs2)cc1C | 106* | -17 | -13 | -17 | 4 | 3 | 30 | 25*
CCOc1ccccc1NC(=O)c1ccc(OCC)c([N+](=O)[O-])c1 | 22 | 8 | -18 | 9 | 10 | -3 | · | ·
CCOC(=O)c1ccc(NC(=O)c2cc3ccccc3o2)cc1 | 77* | 18 | -24 | 47 | 5 | -9 | 72* | 0
COCCNCC(=O)Nc1ccc(C)c(S(=O)(=O)N2CCCCC2)c1 | 100* | -37 | -17 | 8 | 2 | 0 | 17 | 6
Cc1ccc2nsnc2c1S(=O)(=O)NCc1ccncc1 | 103* | -12 | -10 | -18 | 12 | -6 | 31 | 37*
SMILES | OX1R antag-1 | OX1R antag-2 | CHO parental Ca | TAAR1 antagonist | TAAR1 agonist | GPR7 antag | OX1R HTRF conf | CHO-K1 HTRF
Cc1nc2c(C(=O)Nc3ccc(N4CCCC(O)C4)cc3)snc2c(=O)[nH]1 (stereo not drawn) | 95* | 3 | -2 | -23 | 0 | 4 | 39 | 59*
O=C(Nc1ccccc1)c1ccc(F)c(S(=O)(=O)N2CCOCC2)c1 | 10 | -22 | -4 | 5 | 11 | 7 | · | ·
CCC(Oc1ccccc1)C(=O)Nc1ncc([N+](=O)[O-])s1 (stereo not drawn) | 79* | 3 | 9 | -19 | 15 | -12 | 29 | 15
CCC[n+]1c2ccccc2cc2ccccc21 | 84* | -9 | -17 | 0 | 4 | 19 | 48 | 54*
CCCC(=O)Nc1ccc(Cl)c(NC(=S)NC(=O)C(C)C)c1 | 12 | -4 | 9 | -6 | 4 | 2 | · | ·
COc1ccc(N2CC(NC(=O)N3CCN(C(=O)c4ccco4)CC3)CC2=O)cc1OC (stereo not drawn) | 2 | -1 | -3 | -13 | 5 | · | · | ·
CN1CCc2cc3c(c4c2[C@H]1[C@H](O)c1ccccc1-4)OCO3 | 119* | -17 | -1 | -19 | 0 | -13 | 66* | 35*
COc1ccccc1N(CC(O)COc1ccc(C)cc1)S(=O)(=O)c1ccccc1 (stereo not drawn) | 78* | 16 | -15 | 4 | 1 | -6 | 91* | -1
O=[N+]([O-])C1=CC=C2C(=NC3(CCCCC3)N2O)C1=NCCO | 83* | -2 | -6 | 3 | 1 | -6 | 73* | 112*
O=c1/c(=C\c2cccn2-c2ccccc2)sc2nc3ccccc3n12 | · | · | · | 7 | 1 | -5 | · | ·
Cn1c(O)c(N=NC(=O)c2ccccc2O)c2ccccc21 | 121* | -13 | -10 | 14 | 4 | -9 | 91* | 29*
O=C(/C=C1\OCc2ccccc21)c1ccccc1 | · | · | · | -18 | 1 | · | · | ·
Cc1cccn2c(=O)c3cc(C(=O)NCCN4CCOCC4)c(=N)n(CCc4ccccc4)c3nc12 | 109* | -34 | -20 | 14 | 12 | 4 | 57* | 72*
COC(=O)[C@]12C[C@H](CC(=O)NCc3cccc4ccccc34)C(=O)N(Cc3ccccc3)C1=C[C@H](C(C)(C)C)O[C@@H]2C | · | · | · | -21 | 1 | · | · | ·
O=[N+]([O-])c1ccc2c(c1)C(O)n1ncnc1S2 (stereo not drawn) | 108* | 2 | -1 | -4 | 4 | -17 | 37 | 48*
CCn1c(=O)n(CC)c2cc(N3CCCC3)c(NC(=O)c3ccccc3)cc21 | 32 | -37 | -25 | -38 | -3 | -9 | · | ·
COc1ccc2nc3oc(C(=O)N4CCC(C(N)=O)CC4)cc3cc2c1 | 154* | -5 | -6 | 14 | 5 | 6 | 28 | 38*
